Our source for the IC50 and inhibition values is ChEMBL document CHEMBL3593206, “SAR Studies of Exosite-Binding Substrate-Selective Inhibitors of A Disintegrin And Metalloprotease 17 (ADAM17) and Application as Selective in Vitro Probes” (J Med Chem, 2015).

Assay [1] concerns the target T1, Disintegrin and metalloproteinase domain-containing protein 10 (Homo sapiens, UniProt O14672).
T1 sequence (O14672 whole entry): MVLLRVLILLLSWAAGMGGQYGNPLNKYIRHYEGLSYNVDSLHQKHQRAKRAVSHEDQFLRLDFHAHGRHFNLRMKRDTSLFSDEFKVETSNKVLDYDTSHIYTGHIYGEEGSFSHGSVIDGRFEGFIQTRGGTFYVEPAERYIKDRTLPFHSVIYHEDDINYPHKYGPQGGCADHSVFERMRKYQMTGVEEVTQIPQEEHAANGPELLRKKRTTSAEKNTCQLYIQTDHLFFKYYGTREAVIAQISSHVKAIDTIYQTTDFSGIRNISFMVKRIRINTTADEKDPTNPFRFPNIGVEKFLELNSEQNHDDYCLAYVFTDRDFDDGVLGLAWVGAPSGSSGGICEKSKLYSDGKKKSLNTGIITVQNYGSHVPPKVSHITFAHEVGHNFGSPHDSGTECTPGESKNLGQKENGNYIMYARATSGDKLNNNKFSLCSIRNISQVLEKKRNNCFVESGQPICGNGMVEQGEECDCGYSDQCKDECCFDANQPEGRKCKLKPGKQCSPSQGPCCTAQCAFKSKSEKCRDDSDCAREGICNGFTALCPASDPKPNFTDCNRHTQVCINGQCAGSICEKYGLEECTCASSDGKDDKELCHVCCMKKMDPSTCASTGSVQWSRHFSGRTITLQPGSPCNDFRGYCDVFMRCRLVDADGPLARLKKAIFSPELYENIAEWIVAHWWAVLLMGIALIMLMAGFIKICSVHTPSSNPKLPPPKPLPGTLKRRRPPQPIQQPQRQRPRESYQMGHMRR
Description: Inhibition of ADAM10 (unknown origin) preincubated for 30 mins followed by substrate addition measured every 30 mins for 2 hrs by fluorescence assay. In outline:
(§1)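 Enzyme at 30 nM (3× solution) in 10 mM Hepes, 0.001% Brij-35, pH 7.5. Inhibitor series of 10 points, 1:3, from 300 μM, preincubated 30 min at RT. Glycosylated substrate added from a 30 μM 3× solution. Fluorescence (ex 360/em 460 nm) read every 30 min for 2 h. Inhibition taken from hydrolysis rates against substrate-only and substrate-plus-enzyme wells.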

Assay [2] concerns the target T2, Disintegrin and metalloproteinase domain-containing protein 17 (Homo sapiens, UniProt P78536). Description: Inhibition of ADAM17 (unknown origin) preincubated for 30 mins followed by substrate addition measured every 30 mins for 2 hrs by fluorescence assay. Put shortly:
as §1

Assay [3] concerns the target T3, Disintegrin and metalloproteinase domain-containing protein 10 (Homo sapiens) (UniProt O14672).
T3 sequence (whole entry): T1 sequence (O14672 whole entry)
The assay is described as follows: Inhibition of ADAM10 (unknown origin) at 100 uM preincubated for 30 mins followed by substrate addition measured every 30 mins for 2 hrs by fluorescence assay relative to control. Put shortly:
as §1

Assay [4] concerns the target 72 kDa type IV collagenase (Homo sapiens, UniProt P08253). The assay is described as follows: Inhibition of MMP2 (unknown origin) using Mca-KLPGL-Dnp-AR as substrate at 100 uM preincubated for 30 mins followed by substrate addition measured after 1 hr by fluorescence assay relative to control. Put shortly:
(§2)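 Inhibitor as 10-point 1:3 dilutions from 300 μM, 30 min at RT. Substrate added from a 30 μM 3× solution. Single fluorescence read (ex 324/em 393 nm) after 1 h at RT.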

For another assay, the target named is Neutrophil collagenase (Homo sapiens, UniProt P22894). The assay is described as follows: Inhibition of MMP8 (unknown origin) using Mca-KLPGL-Dnp-AR as substrate at 100 uM preincubated for 30 mins followed by substrate addition measured after 1 hr by fluorescence assay relative to control. Put shortly: as §2
Sequence of Neutrophil collagenase (P22894 101-467 limits assumed): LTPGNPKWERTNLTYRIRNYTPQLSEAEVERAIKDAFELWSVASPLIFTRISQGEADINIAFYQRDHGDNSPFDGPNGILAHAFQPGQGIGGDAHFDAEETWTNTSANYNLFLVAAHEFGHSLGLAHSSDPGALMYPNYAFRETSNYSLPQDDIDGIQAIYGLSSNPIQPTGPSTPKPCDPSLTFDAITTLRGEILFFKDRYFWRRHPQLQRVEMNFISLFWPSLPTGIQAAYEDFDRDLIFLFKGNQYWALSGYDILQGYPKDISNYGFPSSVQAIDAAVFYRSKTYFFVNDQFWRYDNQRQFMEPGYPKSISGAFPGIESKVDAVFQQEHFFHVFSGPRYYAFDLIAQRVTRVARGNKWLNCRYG
The target in assay [5] is Matrix metalloproteinase-9 (Homo sapiens, UniProt P14780). Description: Inhibition of MMP9 (unknown origin) using Mca-KLPGL-Dnp-AR as substrate at 100 uM preincubated for 30 mins followed by substrate addition measured after 1 hr by fluorescence assay relative to control. In outline: as §2
Sequence of Matrix metalloproteinase-9 (P14780 whole entry): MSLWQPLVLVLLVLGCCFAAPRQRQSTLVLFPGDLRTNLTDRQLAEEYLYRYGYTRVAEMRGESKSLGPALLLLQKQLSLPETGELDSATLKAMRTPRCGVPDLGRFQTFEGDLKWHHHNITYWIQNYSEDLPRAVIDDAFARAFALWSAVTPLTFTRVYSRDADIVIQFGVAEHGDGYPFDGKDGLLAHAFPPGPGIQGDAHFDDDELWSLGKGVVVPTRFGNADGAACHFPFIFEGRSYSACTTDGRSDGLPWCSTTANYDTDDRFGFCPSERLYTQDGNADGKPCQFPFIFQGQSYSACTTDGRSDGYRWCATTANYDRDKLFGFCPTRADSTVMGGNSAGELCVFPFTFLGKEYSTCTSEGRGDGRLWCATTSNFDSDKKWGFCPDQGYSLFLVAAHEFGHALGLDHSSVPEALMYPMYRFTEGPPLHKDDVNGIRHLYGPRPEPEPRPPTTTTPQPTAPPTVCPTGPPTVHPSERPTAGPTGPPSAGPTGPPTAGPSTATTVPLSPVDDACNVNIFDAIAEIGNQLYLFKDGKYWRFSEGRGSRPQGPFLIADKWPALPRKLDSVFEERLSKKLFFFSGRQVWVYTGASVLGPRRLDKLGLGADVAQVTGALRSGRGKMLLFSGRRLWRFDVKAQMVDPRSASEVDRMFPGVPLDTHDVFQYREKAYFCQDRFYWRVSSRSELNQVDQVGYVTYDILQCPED
Assay [6] addresses Matrix metalloproteinase-14 (Homo sapiens, UniProt P50281). The assay is described as follows: Inhibition of MMP14 (unknown origin) using Mca-KLPGL-Dnp-AR as substrate at 100 uM preincubated for 30 mins followed by substrate addition measured after 1 hr by fluorescence assay relative to control.
The target in assay [7] is T2, Disintegrin and metalloproteinase domain-containing protein 17. Description: Inhibition of ADAM17 (unknown origin) at 100 uM preincubated for 30 mins followed by substrate addition measured every 30 mins for 2 hrs by fluorescence assay relative to control. Put shortly: as §1
The target is the same in assay [8]. Description: Inhibition of ADAM17 in human THP1 cells assessed as inhibition of LPS-stimulated TNFalpha cleavage at 25 uM after 1 hr by AlphaScreen assay relative to control. The format is cell-based. The note with it: THP-1. Put shortly:
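THP-1 cells grown in RPMI 1640 with 10% FBS and 0.05 mM 2-mercaptoethanol; 3000 cells per well. Compound given in 3% DMSO for 1 h, then LPS added (1 μg/mL final) and cells incubated overnight at 37 °C. TNFα detected by AlphaScreen using anti-TNFα acceptor beads and streptavidin donor beads, each step 1 h in the dark at RT.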
A general note: In Alpha technology, singlet oxygen from a donor bead excites a nearby acceptor bead.

For assay [9] the target is unchanged. The assay is described as follows: Inhibition of ADAM17 in human A549 cells assessed as inhibition of PMA-stimulated heregulin shedding at 40 uM incubated for 1 hr followed by PMA stimulation measured after 1 hr. The format is cell-based. In outline:
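Heregulin shedding in A549 cells, with all compounds tested at 40 μM.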

The target in assay [10] is T3, Disintegrin and metalloproteinase domain-containing protein 10 (Homo sapiens). Description: Inhibition of ADAM10 in human A549 cells assessed as inhibition of betacellulin shedding at 40 uM after 1 hr by ELISA. The format is cell-based. In outline:
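A549 cells were tested for betacellulin shedding at 40 μM, with Marimastat at 10 μM as control.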
(In an ELISA, binding on a coated surface is turned into a signal by an enzyme label.)

Assay [11] addresses T2, Disintegrin and metalloproteinase domain-containing protein 17. The assay is described as follows: Inhibition of ADAM17 in human A549 cells assessed as effect on PMA-stimulated TGFalpha shedding up to 100 uM preincubated for 1 hr followed by PMA stimulation measured after 1 hr by ELISA. The format is cell-based. Put shortly:
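TGFα shedding from PMA-treated A549 cells tested up to 100 μM. Marimastat at 10 μM served as control, with a non-PMA-treated control included; soluble TGFα measured in the supernatant.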

T2 sequence (P78536 whole entry, the tested form may be a part): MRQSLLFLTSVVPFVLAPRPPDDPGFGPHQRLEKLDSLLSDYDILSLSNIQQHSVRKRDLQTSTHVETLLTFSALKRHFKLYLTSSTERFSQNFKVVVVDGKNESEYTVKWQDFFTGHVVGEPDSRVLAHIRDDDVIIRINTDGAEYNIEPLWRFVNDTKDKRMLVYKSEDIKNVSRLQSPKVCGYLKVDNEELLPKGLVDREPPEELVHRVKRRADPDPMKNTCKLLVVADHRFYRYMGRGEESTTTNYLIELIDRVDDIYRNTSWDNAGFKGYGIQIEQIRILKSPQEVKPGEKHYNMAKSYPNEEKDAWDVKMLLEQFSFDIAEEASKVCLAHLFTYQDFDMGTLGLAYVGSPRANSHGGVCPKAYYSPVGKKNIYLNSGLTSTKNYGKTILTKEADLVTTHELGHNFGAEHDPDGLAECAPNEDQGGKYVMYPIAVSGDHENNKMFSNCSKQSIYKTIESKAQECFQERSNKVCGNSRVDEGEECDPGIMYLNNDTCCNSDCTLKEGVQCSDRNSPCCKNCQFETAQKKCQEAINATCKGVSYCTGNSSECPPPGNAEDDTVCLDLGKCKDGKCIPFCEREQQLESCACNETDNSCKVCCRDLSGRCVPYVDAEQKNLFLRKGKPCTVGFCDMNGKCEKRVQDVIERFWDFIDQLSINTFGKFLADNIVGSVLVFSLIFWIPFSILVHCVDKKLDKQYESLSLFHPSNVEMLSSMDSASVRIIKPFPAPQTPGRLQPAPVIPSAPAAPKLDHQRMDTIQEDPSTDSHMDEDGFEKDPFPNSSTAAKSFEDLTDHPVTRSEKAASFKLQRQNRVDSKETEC
Sequence of 72 kDa type IV collagenase (P08253 110-660 limits assumed): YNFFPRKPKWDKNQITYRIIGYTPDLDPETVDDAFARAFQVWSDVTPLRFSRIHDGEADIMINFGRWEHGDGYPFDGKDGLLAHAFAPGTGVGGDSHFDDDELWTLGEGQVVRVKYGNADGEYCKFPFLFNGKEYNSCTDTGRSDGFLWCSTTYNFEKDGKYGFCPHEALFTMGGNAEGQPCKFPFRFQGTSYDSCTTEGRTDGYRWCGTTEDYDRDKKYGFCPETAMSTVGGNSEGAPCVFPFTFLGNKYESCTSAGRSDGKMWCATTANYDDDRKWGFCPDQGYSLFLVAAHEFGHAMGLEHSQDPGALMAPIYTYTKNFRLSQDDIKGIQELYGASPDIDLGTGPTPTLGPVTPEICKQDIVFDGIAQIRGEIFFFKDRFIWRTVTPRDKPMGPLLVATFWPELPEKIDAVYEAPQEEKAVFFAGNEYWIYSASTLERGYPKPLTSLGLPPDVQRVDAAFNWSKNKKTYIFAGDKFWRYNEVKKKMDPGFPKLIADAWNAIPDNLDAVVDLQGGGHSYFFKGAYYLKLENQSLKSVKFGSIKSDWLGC

By IC50 is commonly meant the concentration that gives 50% inhibition. High values mean weaker potency in that assay, low ones greater potency in that assay. Take `CCC[C@H]1CNC(=O)C(=O)N1C[C@@H]1CCCN1C[C@H](Cc1ccc(O)cc1)N1C[C@H](Cc2ccc(O)cc2)N(CC(CC)c2ccccc2)C(=O)C1=O` (stereo not given in full): the IC50 was above 100 µM in assay [1] and 15 µM in [2].

The term inhibition denotes the share of the control response that was lost under treatment. Take `O=C1NCC(Cc2ccccc2)N(C[C@@H]2CCCN2C[C@@H](CC2CCCCC2)N2C[C@H](Cc3ccccc3)N(CCc3ccccc3)C(=O)C2=O)C1=O` (single isomer, unassigned): the inhibition in [3] was found to be 0%; in assay [4], 0%; on Neutrophil collagenase, 0%; in assay [5], 0%; in assay [6], 0%; in assay [7] it was 100%. In addition, the inhibition turned out to be 0% in [8], 34% in assay [9], 0% in assay [10] and 0% in assay [11].

For `O=C1NC[C@@H](Cc2ccc3ccccc3c2)N(C[C@@H]2CCCN2C[C@H](Cc2ccc(O)cc2)N2C[C@H](Cc3ccc(O)cc3)N(CCC34CC5CC(CC(C5)C3)C4)C(=O)C2=O)C1=O`, the half-inhibitory concentration (IC50) in assay [1] was above 100 µM; in [2], 8.1 µM.

Regarding `O=C1NC[C@@H](Cc2ccc3ccccc3c2)N(C[C@@H]2CCCN2C[C@H](Cc2ccc(O)cc2)N2C[C@H](Cc3ccc4ccccc4c3)N(CCC34CC5CC(CC(C5)C3)C4)C(=O)C2=O)C1=O`, the half-maximal inhibitory concentration (IC50) in assay [1] was above 100 µM; in assay [2], 8.4 µM.

In the case of `CCC[C@H]1CNC(=O)C(=O)N1C[C@@H]1CCCN1C[C@H](Cc1ccc(O)cc1)N1C[C@@H](Cc2ccc3ccccc3c2)N(CCC23CC4CC(CC(C4)C2)C3)C(=O)C1=O`, the results for the concentration for half-maximal inhibition (IC50) in assay [1] and in assay [2] were above 100 µM and 7.9 µM, respectively.

Regarding `CCC[C@H]1CNC(=O)C(=O)N1C[C@@H]1CCCN1C[C@H](Cc1ccc(O)cc1)N1C[C@H](Cc2ccc(O)cc2)N(CC23CC4CC(CC(C4)C2)C3)C(=O)C1=O`, the results for the IC50 in assay [1] and in [2] were above 100 µM and 10 µM, respectively.

As to `CCC[C@H]1CNC(=O)C(=O)N1C[C@@H]1CCCN1C[C@H](Cc1ccc(O)cc1)N1C[C@H](Cc2ccc3ccccc3c2)N(CCC23CC4CC(CC(C4)C2)C3)C(=O)C1=O`, the IC50 in assay [1] was above 100 µM; in assay [2], 10 µM.

Regarding `CCCC[C@H]1CN([C@@H](Cc2ccc(O)cc2)CN2CCC[C@H]2CN2C(=O)C(=O)NC[C@@H]2CCC)C(=O)C(=O)N1CCC12CC3CC(CC(C3)C1)C2`, the results for the IC50 in [1] and in assay [2] were above 100 µM and 6.5 µM, respectively.

As to `CCC[C@H]1CNC(=O)C(=O)N1C[C@@H]1CCCN1C[C@H](Cc1ccc(O)cc1)N1C[C@H](Cc2ccc(O)cc2)N(CC2CCCCC2)C(=O)C1=O`, the IC50 was above 100 µM in assay [1] and 29 µM in [2].

As to `CCC[C@H]1CNC(=O)C(=O)N1C[C@@H]1CCCN1C[C@H](Cc1ccc(O)cc1)N1C[C@H](Cc2ccc(O)cc2)N(CC2CCC2)C(=O)C1=O`, the IC50 is above 100 µM in assay [1] and 94 µM in assay [2].

Regarding `CCC[C@H]1CNC(=O)C(=O)N1C[C@@H]1CCCN1C[C@H](Cc1ccc(O)cc1)N1C[C@H](Cc2ccc(O)cc2)N(CCC23CC4CC(CC(C4)C2)C3)C(=O)C1=O`, the IC50 is above 100 µM in assay [1] and 5.9 µM in assay [2].

On to `CCC[C@H]1CNC(=O)C(=O)N1C[C@@H]1CCCN1C[C@H](Cc1ccc(O)cc1)N1C[C@H](Cc2ccc(O)cc2)N(CC2CCC(C(C)(C)C)CC2)C(=O)C1=O` (stereo not given in full), for which the IC50 was above 100 µM in assay [1] and 10 µM in [2].

For `O=C1NC[C@@H](Cc2ccc3ccccc3c2)N(C[C@@H]2CCCN2C[C@H](Cc2ccc(O)cc2)N2C[C@@H](Cc3ccc(O)cc3)N(CCC34CC5CC(CC(C5)C3)C4)C(=O)C2=O)C1=O`, the IC50 in assay [1] was above 100 µM; in [2] it was 15 µM.

For the molecule `O=C1NC[C@@H](Cc2ccc3ccccc3c2)N(C[C@@H]2CCCN2C[C@H](Cc2ccc(O)cc2)N2C[C@@H](Cc3ccc4ccccc4c3)N(CCC34CC5CC(CC(C5)C3)C4)C(=O)C2=O)C1=O`, the results for the IC50 in assay [1] and in [2] were above 100 µM and 5.7 µM, respectively.

Take `CCC[C@H]1CNC(=O)C(=O)N1C[C@@H]1CCCN1C[C@H](Cc1ccc(O)cc1)N1C[C@H](Cc2ccc(O)cc2)N(CC2CCCC2)C(=O)C1=O`: the IC50 is above 100 µM in [1] and 35 µM in assay [2].

`CCC[C@H]1CNC(=O)C(=O)N1C[C@@H]1CCCN1C[C@H](Cc1ccc(O)cc1)N1C[C@@H](Cc2ccc(O)cc2)N(CCC23CC4CC(CC(C4)C2)C3)C(=O)C1=O`: the IC50 in assay [1] is above 100 µM; in assay [2], 5.4 µM.
